Results: ChEMBL document CHEMBL4014329, “Selective Inhibition of Escherichia coli RNA and DNA Topoisomerase I by Hoechst 33258 Derived Mono- and Bisbenzimidazoles” (J Med Chem, 2017)
Converted amounts (≈) assume the structure as drawn. The source made the active and inactive calls. No cut-off for these calls is given here.

What was measured:
[1] = Binding affinity to dA60.dT60 B-DNA duplex (unknown origin) assessed as change in melting temperature at 10 uM by UV-vis spectrophotometric analysis
Procedure, shortened: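 UV melting of dA60·dT60 at 1 μM/duplex with compound at 10 μM. Buffer 10 mM sodium cacodylate, 0.1 mM EDTA, 100 mM NaCl, pH 7.0; duplex pre-annealed from 95 °C. Compound stocks in DMSO diluted into buffer. Heating at 0.2 °C/min, monitored at 260 nm, points every 1.0 °C; Tm taken from derivatives.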

[2] = Inhibition of Escherichia coli DNA topoisomerase 1 using plasmid pBAD-GFPuv as substrate after 15 mins by agarose gel electrophoresis
Procedure, shortened: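 E. coli topoisomerase I at 6 nM relaxing 150 ng supercoiled pBAD-GFPuv. 15 min at 37 °C, phenol-stopped, 1% agarose gel, ethidium stain. IC50 is the concentration leaving 50% DNA supercoiled; three independent determinations.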

[3] = test system: Staphylococcus epidermidis; assay: Antibacterial activity against Staphylococcus epidermidis ATCC 12384 after 24 hrs by microbroth dilution method; format: functional; settings: ATCC 12384, 24 h
Procedure, shortened: (§1)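 Microbroth dilution per CLSI guidelines. Organisms grown in Mueller−Hinton broth at 37 °C with shaking to log phase, pelleted, resuspended in 0.85% saline to OD625 0.1. Final inoculum 5 × 10^5 CFU/mL; triplicate; 24 h at 37 °C. OD625 read; MIC = lowest concentration completely inhibiting growth versus untreated controls.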

Staphylococcus aureus [4] = assay: Antibacterial activity against Staphylococcus aureus ATCC 29213 after 24 hrs by microbroth dilution method; format: functional; settings: ATCC 29213, 24 h; procedure, shortened: as §1
Enterobacter cloacae = assay: Antibacterial activity against Enterobacter cloacae ATCC 13047 after 24 hrs by microbroth dilution method; format: functional; settings: ATCC 13047, 24 h; procedure, shortened: as §1
Shigella flexneri = assay: Antibacterial activity against Shigella flexneri 2457NR517 after 24 hrs by microbroth dilution method; format: functional; settings: 2457NR517, 24 h
Procedure, shortened: (§2)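 Mueller-Hinton broth cultures grown at 37 °C with shaking to log phase, pelleted, resuspended in 0.85% saline to OD625 0.1. Broth microdilution per CLSI guidelines, final inoculum 5 × 10^5 CFU/mL, in triplicate, 24 h at 37 °C. Growth read as OD625. MIC is the lowest concentration giving complete growth inhibition versus untreated controls.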

Escherichia coli [5] = assay: Inhibition of Escherichia coli RNA topoisomerase-1 using circular RNA as substrate 10 uM after 1.5 hrs by SDS-PAGE analysis
Procedure, shortened: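 10 nM E. coli topoisomerase I premixed with reaction buffer and inhibitor diluted in DMSO, then circular RNA substrate added; 1.5 h incubation. Stopped with proteinase K/SDS/EDTA buffer. Trefoil RNA knot product separated from circular substrate on 15% TBE−urea gels and detected by phosphorimaging. DMSO-only control included.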

Pseudomonas aeruginosa = assay: Antibacterial activity against Pseudomonas aeruginosa ATCC 27853 after 24 hrs by microbroth dilution method; format: functional; settings: ATCC 27853, 24 h; procedure, shortened: as §1
Staphylococcus aureus [6] = assay: Antibacterial activity against methicillin-resistant Staphylococcus aureus A960649 after 24 hrs by microbroth dilution method; format: functional; settings: A960649, 24 h; procedure, shortened: as §2
DU-145 = assay: Cytotoxicity against human DU145 cells after 48 hrs by SRB assay; format: cell-based; settings: for IC50: Homo sapiens, DU-145, 48 h
Procedure, shortened: (§3)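 Cells cultured per ATCC protocols, seeded and grown 24 h (37 °C, 5% CO2), then treated in triplicate at final 20, 10, 5, 2.5, 1.25, 0.625 and 0.0625 μM for 48 h. Fixed with cold TCA (16% final, 4 °C, 1 h), stained with SRB in 1% acetic acid, dye solubilized in 10 mM Tris base, A560 read. IC50 derived; study in duplicate.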

Escherichia coli [7] = assay: Antibacterial activity against Escherichia coli K-12 after 24 hrs by microbroth dilution method; format: functional; settings: K-12, 24 h; procedure, shortened: as §1
Enterococcus faecium = assay: Antibacterial activity against Enterococcus faecium BM4105RF after 24 hrs by microbroth dilution method; format: functional; procedure, shortened: as §2
DNA topoisomerase 1 = biological target: T1, DNA topoisomerase 1 (Homo sapiens, UniProt P11387); assay: Inhibition of human DNA topoisomerase 1 using plasmid pBAD-GFPuv as substrate after 30 mins by agarose gel electrophoresis
T1 sequence (P11387 whole entry): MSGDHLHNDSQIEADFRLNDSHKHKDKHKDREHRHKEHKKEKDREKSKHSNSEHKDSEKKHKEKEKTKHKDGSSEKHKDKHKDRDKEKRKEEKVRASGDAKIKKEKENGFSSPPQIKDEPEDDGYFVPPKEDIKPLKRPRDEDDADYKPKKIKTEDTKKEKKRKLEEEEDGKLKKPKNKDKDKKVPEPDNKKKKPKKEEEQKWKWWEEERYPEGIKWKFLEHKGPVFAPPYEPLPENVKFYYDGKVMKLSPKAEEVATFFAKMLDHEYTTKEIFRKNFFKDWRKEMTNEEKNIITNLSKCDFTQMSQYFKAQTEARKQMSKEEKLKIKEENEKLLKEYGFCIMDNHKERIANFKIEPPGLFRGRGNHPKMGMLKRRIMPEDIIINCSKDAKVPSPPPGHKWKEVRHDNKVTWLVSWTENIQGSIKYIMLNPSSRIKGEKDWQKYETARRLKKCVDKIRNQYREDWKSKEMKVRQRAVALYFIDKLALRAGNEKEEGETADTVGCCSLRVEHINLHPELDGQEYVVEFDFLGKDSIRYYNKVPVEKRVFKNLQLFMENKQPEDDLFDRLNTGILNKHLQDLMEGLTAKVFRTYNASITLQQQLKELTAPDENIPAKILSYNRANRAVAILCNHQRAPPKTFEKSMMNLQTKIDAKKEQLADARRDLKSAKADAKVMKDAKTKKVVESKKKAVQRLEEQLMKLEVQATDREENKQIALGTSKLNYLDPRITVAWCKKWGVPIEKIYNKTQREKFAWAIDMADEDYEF

Escherichia coli [8] = assay: Antibacterial activity against Escherichia coli ATCC 25922 after 24 hrs by microbroth dilution method; format: functional; settings: ATCC 25922, 24 h; procedure, shortened: as §1
Klebsiella pneumoniae = assay: Antibacterial activity against Klebsiella pneumoniae NR15410 after 24 hrs by microbroth dilution method; format: functional; settings: NR15410, 24 h; procedure, shortened: as §1
Enterococcus faecalis = assay: Antibacterial activity against Enterococcus faecalis ATCC 29212 after 24 hrs by microbroth dilution method; format: functional; settings: ATCC 29212, 24 h; procedure, shortened: as §1
Acinetobacter baumannii = assay: Antibacterial activity against Acinetobacter baumannii ATCC 19606 after 24 hrs by microbroth dilution method; format: functional; settings: ATCC 19606 = CIP 70.34 = JCM 6841, 24 h; procedure, shortened: as §1
Citrobacter freundii = assay: Antibacterial activity against Citrobacter freundii 4747CFAA after 24 hrs by microbroth dilution method; format: functional; procedure, shortened: as §1
Staphylococcus aureus [9] = assay: Antibacterial activity against Staphylococcus aureus ATCC 33591 after 24 hrs by microbroth dilution method; format: functional; settings: ATCC 33591, 24 h; procedure, shortened: as §1
[10] = Binding affinity to dA60.dT60 B-DNA duplex (unknown origin) assessed as induction of biphasic transition at <5 uM by UV-vis spectrophotometric analysis
Staphylococcus aureus [11] = assay: Antibacterial activity against methicillin-resistant Staphylococcus aureus 33591 after 24 hrs by microbroth dilution method; format: functional; settings: Staphylococcus aureus, 33591, 24 h; procedure, shortened: as §2
[12] = Inhibition of human DNA topoisomerase 2 using plasmid pBAD-GFPuv as substrate after 30 mins by agarose gel electrophoresis
Procedure, shortened: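 Compound at 5–50 μM final, 30 min at 37 °C. Phenol extraction, 1% agarose electrophoresis, ethidium stain. IC50 = concentration at which 50% of DNA remains (−) supercoiled.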

Escherichia coli [13] = assay: Inhibition of Escherichia coli RNA topoisomerase 1 using circular RNA as substrate up to 80 uM after 1.5 hrs by SDS-PAGE analysis
Procedure, shortened: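 E. coli topoisomerase I (10 nM) premixed in reaction buffer with inhibitor diluted in DMSO, then circular RNA substrate added; 1.5 h. DMSO-only control included. Final inhibitor 2.5 to 80 μM. Stopped with proteinase K/SDS/EDTA. Trefoil RNA knot product resolved from substrate on 15% TBE-urea gels and detected by autoradiography.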

Escherichia coli [14] = assay: Inhibition of Escherichia coli DNA gyrase using relaxed plasmid pBAD-GFPuv as substrate after 30 mins by agarose gel electrophoresis
[15] = Cytotoxicity against human PCS-201-010 cells after 48 hrs by SRB assay; format: cell-based; settings: PCS-201-010, 48 h; procedure, shortened: as §3

SMILES | ΔTm [1] | IC50 [2] | MIC [3] | MIC (Staphylococcus aureus [4]) | MIC (Enterobacter cloacae) | MIC (Shigella flexneri) | inhibition (Escherichia coli [5]) | MIC (Pseudomonas aeruginosa) | MIC (Staphylococcus aureus [6]) | MIC (Escherichia coli [7]) | MIC (Enterococcus faecium) | IC50 (DNA topoisomerase 1) | MIC (Escherichia coli [8]) | MIC (Klebsiella pneumoniae) | MIC (Enterococcus faecalis) | MIC (Acinetobacter baumannii) | MIC (Citrobacter freundii) | MIC (Staphylococcus aureus [9]) | Activity [10] | MIC (Staphylococcus aureus [11]) | other results
C#CCOCCCCCCCCOc1ccc(-c2nc3ccc(-c4nc5ccc(N6CCN(C)CC6)cc5[nH]4)cc3[nH]2)cc1 | 13.1 °C | 2.8 µM | > 32 µg/mL | > 32 µg/mL | > 32 µg/mL | > 38 µg/mL | Active | 16 to 32 µg/mL (≈ 27.1 to 54.2 µM) | > 32 µg/mL | 2 to 4 µg/mL (≈ 3.39 to 6.77 µM) | > 32 µg/mL | > 50 µM | 16 to 32 µg/mL (≈ 27.1 to 54.2 µM) | > 32 µg/mL | 16 to 32 µg/mL (≈ 27.1 to 54.2 µM) | > 32 µg/mL | > 32 µg/mL | 16 to 32 µg/mL (≈ 27.1 to 54.2 µM) | Active | > 32 µg/mL | Activity (DU-145; human, du-145, 48 h): Toxic
C#CCOCCCCCCCCCCOc1ccc(-c2nc3ccc(-c4nc5ccc(N6CCN(C)CC6)cc5[nH]4)cc3[nH]2)cc1 | 5.6 °C | 12.2 µM | > 32 µg/mL | > 32 µg/mL | > 32 µg/mL | > 32 µg/mL | Active | 16 to 32 µg/mL (≈ 25.9 to 51.7 µM) | > 32 µg/mL | 2 to 4 µg/mL (≈ 3.23 to 6.46 µM) | > 32 µg/mL | > 50 µM | > 32 µg/mL | > 32 µg/mL | 16 to 32 µg/mL (≈ 25.9 to 51.7 µM) | > 32 µg/mL | > 32 µg/mL | > 32 µg/mL | Active | > 32 µg/mL | IC50 [12]: > 50 µM; IC50 (DU-145): > 10 µM
CCOc1ccc(-c2nc3cc(-c4nc5cc(N6CCN(C)CC6)ccc5[nH]4)ccc3[nH]2)cc1 |  |  | 1 µg/mL (≈ 2.21 µM) | 2 to 4 µg/mL (≈ 4.42 to 8.84 µM) | 4 µg/mL (≈ 8.84 µM) | 1 to 2 µg/mL (≈ 2.21 to 4.42 µM) |  | 16 µg/mL (≈ 35.4 µM) | 0.5 µg/mL (≈ 1.1 µM) | 16 µg/mL (≈ 35.4 µM) | 0.3 µg/mL (≈ 0.663 µM) |  | 16 µg/mL (≈ 35.4 µM) |  | 16 to 32 µg/mL (≈ 35.4 to 70.7 µM) | 8 µg/mL (≈ 17.7 µM) |  | 2 to 4 µg/mL (≈ 4.42 to 8.84 µM) |  | 1 µg/mL (≈ 2.21 µM) | inhibition (Escherichia coli [13]): inactive
C#CCOCCCCCCCCCCCCOc1ccc(-c2nc3ccc(-c4nc5ccc(N6CCN(C)CC6)cc5[nH]4)cc3[nH]2)cc1 | 1.2 °C | 4 µM | > 32 µg/mL | 16 to 32 µg/mL (≈ 24.7 to 49.5 µM) | > 32 µg/mL | > 32 µg/mL | Active | 16 µg/mL (≈ 24.7 µM) | > 32 µg/mL | 16 µg/mL (≈ 24.7 µM) | ≥ 32 µg/mL | > 50 µM | 16 µg/mL (≈ 24.7 µM) | > 32 µg/mL | 16 to 32 µg/mL (≈ 24.7 to 49.5 µM) | > 32 µg/mL | > 32 µg/mL | 16 to 32 µg/mL (≈ 24.7 to 49.5 µM) | Active | > 32 µg/mL | inhibition (Escherichia coli [14]): inactive; IC50 (DU-145): > 10 µM; IC50 [15]: > 10 µM
C#CCCCCCCCCCOc1ccc(-c2nc3ccc(-c4nc5ccc(N6CCN(C)CC6)cc5[nH]4)cc3[nH]2)cc1 |  |  | > 32 µg/mL |  | > 32 µg/mL | > 32 µg/mL | Active | 16 µg/mL (≈ 27.8 µM) | > 32 µg/mL |  | > 32 µg/mL |  | 16 µg/mL (≈ 27.8 µM) | > 32 µg/mL |  | > 32 µg/mL | > 32 µg/mL |  |  | > 32 µg/mL | inhibition (Escherichia coli [14]): inactive; IC50 (DU-145): > 10 µM
CCOc1ccc2nc3cc(N)ccc3c(N)c2c1 |  |  |  |  |  |  |  |  |  |  |  |  |  |  |  |  |  |  |  |  | inhibition (Escherichia coli [13]): inactive
